In ChEMBL document CHEMBL1133111, “Structure-based discovery of small molecule inhibitors targeted to protein tyrosine phosphatase 1B” (J Med Chem, 2000):
Values joined by “and” are separate entries in the source; they are usually repeats but may differ in a detail not shown here. Equal entries are not always repeated.

What was measured:
[1] = biological target: T1, Tyrosine-protein phosphatase non-receptor type 1 (Homo sapiens) (UniProt P18031); assay: Inhibitory activity against protein tyrosine phosphatases (PTP1B); no inhibition at 1 mM
T1 sequence (whole entry): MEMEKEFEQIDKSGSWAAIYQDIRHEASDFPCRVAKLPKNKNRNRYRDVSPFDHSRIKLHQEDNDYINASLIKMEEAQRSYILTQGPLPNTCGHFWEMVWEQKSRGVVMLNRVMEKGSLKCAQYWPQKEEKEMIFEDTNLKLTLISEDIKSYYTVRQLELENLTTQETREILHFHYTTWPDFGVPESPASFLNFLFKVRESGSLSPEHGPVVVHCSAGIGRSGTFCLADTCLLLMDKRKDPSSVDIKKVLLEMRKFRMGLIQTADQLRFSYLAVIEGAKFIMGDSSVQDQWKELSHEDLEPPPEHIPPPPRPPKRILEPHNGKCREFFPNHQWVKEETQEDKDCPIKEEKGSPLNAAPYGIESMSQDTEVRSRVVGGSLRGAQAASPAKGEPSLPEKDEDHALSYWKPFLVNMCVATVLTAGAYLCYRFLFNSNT

[2] = biological target: Receptor-type tyrosine-protein phosphatase alpha (Homo sapiens) (UniProt P18433); assay: Inhibitory activity against protein tyrosine phosphatases alpha (PTP alpha)
Receptor-type tyrosine-protein phosphatase alpha (Homo sapiens), sequence (P18433 20-802 limits assumed): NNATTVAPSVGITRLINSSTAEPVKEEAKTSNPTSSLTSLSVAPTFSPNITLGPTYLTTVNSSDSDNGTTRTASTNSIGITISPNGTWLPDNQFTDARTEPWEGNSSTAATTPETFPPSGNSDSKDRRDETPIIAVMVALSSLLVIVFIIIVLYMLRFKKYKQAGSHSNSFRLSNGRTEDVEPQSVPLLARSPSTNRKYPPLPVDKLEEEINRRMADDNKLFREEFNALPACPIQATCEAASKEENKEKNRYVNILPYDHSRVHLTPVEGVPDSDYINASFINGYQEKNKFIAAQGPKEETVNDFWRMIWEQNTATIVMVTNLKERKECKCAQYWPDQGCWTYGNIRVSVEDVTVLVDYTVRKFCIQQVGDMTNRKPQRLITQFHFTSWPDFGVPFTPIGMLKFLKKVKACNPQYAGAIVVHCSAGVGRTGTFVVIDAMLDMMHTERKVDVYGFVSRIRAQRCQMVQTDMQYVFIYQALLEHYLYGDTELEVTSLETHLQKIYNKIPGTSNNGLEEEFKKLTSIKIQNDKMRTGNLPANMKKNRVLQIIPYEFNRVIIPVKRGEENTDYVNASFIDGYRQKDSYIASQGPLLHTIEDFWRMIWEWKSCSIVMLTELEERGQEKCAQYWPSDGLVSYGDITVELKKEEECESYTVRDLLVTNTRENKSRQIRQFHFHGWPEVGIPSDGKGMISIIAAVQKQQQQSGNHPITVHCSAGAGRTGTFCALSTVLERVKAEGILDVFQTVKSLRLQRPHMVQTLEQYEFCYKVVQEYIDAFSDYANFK
How it was run: (§1)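 Recombinant enzymes: human PTP1B; human PTPα intracellular fragment with both PTPase domains, cleaved from GST fusion; LAR with both PTPase domains; VHR purified to homogeneity. pNPP hydrolysis at 30 °C, pH 7.0, 50 mM 3,3-dimethylglutarate, ionic strength 0.15 M (NaCl), 10% DMSO final. Quenched with 1 N NaOH, A405 read. Ki from eight pNPP levels (0.2–5 Km) at three inhibitor concentrations.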

[3] = biological target: Receptor-type tyrosine-protein phosphatase F (Rattus norvegicus) (UniProt Q64604); assay: (§2) Inhibitory activity against rat recombinant leukocyte-common antigen-related molecule (LAR); how it was run: as §1
Receptor-type tyrosine-protein phosphatase F (Rattus norvegicus), sequence (Q64604 whole entry): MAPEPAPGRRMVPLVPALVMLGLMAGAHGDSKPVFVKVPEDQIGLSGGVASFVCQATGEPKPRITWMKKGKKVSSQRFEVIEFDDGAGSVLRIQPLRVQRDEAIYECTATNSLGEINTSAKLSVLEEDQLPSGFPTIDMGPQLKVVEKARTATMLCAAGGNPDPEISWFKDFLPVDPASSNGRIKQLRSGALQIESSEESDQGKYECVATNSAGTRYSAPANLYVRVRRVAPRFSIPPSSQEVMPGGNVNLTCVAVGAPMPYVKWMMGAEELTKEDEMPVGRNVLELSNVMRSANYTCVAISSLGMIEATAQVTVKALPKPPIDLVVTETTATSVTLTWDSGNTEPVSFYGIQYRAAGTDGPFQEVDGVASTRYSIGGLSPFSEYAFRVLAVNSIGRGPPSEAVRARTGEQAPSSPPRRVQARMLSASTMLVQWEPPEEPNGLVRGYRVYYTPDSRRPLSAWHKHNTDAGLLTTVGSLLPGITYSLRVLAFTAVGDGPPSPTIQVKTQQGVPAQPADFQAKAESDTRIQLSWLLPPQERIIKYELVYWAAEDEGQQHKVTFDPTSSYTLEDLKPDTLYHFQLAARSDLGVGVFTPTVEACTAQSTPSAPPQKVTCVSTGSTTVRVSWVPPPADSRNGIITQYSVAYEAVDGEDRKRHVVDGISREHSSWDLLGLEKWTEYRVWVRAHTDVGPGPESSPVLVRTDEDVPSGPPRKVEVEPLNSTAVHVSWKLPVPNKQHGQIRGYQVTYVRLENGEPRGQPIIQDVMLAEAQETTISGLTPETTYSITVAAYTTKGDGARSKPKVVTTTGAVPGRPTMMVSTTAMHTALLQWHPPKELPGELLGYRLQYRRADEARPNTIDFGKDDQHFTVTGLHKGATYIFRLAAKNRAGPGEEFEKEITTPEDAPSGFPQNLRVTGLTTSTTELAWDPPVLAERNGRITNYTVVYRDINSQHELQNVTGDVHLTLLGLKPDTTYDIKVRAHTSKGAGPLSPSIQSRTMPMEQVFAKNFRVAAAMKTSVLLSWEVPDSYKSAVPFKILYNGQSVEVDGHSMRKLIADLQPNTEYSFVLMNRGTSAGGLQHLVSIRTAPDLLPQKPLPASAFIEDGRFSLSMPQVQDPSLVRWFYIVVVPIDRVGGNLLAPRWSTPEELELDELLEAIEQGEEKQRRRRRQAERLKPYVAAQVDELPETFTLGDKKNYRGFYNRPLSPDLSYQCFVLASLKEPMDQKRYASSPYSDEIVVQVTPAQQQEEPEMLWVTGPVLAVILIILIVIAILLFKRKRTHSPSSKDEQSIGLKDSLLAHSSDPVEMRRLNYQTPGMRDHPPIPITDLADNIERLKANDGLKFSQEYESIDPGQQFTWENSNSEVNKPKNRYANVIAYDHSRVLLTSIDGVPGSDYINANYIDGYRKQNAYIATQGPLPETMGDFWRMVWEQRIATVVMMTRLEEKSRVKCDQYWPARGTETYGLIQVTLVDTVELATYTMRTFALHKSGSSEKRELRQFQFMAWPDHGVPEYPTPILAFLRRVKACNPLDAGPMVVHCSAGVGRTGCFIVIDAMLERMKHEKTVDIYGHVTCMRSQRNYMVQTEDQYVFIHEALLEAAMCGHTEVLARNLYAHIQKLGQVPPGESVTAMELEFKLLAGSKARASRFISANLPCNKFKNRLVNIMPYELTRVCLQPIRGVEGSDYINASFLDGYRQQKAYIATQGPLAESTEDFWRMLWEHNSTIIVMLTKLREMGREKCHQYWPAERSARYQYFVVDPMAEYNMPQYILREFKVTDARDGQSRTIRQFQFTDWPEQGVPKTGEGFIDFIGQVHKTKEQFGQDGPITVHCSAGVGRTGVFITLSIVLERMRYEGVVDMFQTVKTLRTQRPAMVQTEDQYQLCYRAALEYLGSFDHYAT

[4] = biological target: T1, Tyrosine-protein phosphatase non-receptor type 1 (Homo sapiens); assay: Inhibitory activity against protein tyrosine phosphatases (PTP1B) (Kis=slope inhibitory constant)
How it was run: (§3)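 Recombinant enzymes used: human PTP1B and LAR bearing both PTPase domains. Compounds were dissolved in DMSO, with 10% DMSO final in all reactions. Buffer was 50 mM 3,3-dimethylglutarate, pH 7.0, ionic strength 0.15 M set with NaCl, at 30 °C. Initial rates of pNPP hydrolysis were measured at eight substrate levels (0.2–5 Km) and three fixed inhibitor levels. Reactions were quenched with NaOH and read at A405 (ε 18 000 M⁻¹ cm⁻¹), correcting for non-enzymatic hydrolysis. Kis (slope) and Kii (intercept) were obtained from steady-state kinetics.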

[5] = biological target: Dual specificity protein phosphatase 3 (Homo sapiens) (UniProt P51452); assay: Inhibitory activity against human recombinant vaccinia H1 related phosphatase (Dual specificity protein phosphatase 3); how it was run: as §1
Dual specificity protein phosphatase 3 (Homo sapiens), sequence (P51452 whole entry, looked up): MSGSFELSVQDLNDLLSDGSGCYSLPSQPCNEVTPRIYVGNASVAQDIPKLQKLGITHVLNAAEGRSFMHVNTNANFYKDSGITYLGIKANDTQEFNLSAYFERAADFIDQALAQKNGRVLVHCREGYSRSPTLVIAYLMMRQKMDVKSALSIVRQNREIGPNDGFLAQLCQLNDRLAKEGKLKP

[6] = biological target: Receptor-type tyrosine-protein phosphatase F (Rattus norvegicus) (UniProt Q64604); assay: as §2; how it was run: as §3; remark: listed apart in the source
[7] = biological target: T1, Tyrosine-protein phosphatase non-receptor type 1 (Homo sapiens); assay: Inhibitory activity against protein tyrosine phosphatases (PTP1B) (Kii=intercept inhibitory constant); how it was run: as §3

Structure (SMILES): C[C@]12CC[C@@H]3c4ccc(OS(=O)(=O)O)cc4CC[C@H]3[C@@H]1CC[C@@H]2O
- NI [1]: no inhibition at 1 mM

Structure (SMILES): O=C(/C=C/c1cccc([N+](=O)[O-])c1)c1c(O)nc2cc([N+](=O)[O-])ccc2c1-c1ccccc1
- Kis [2]: > 100 µM
- Kis [3]: > 100 µM
- Kis [4]: 54 µM
- Kis [5]: > 100 µM

Structure (SMILES): O=[N+]([O-])c1ccc(OS(=O)(=O)O)cc1
- Kis [4]: 10000 µM

Structure (SMILES): O=C(O)c1ccccc1O
- Kis [4]: 19400 µM

Structure (SMILES): O=C(CSc1nnc(Nc2ccc(F)cc2)s1)c1ccc(Cl)cc1
- Kis [2]: 57 µM
- Kii [6]: 92 µM
- Kii [7]: 131 µM
- Kis [3]: 53 µM
- Kis [4]: 110 µM
- Kis [5]: > 100 µM

Structure (SMILES): C[C@]12CC[C@@H]3c4ccc(OS(=O)(=O)O)cc4CC[C@H]3[C@@H]1CCC2=O
- Kis [4]: 2100 µM

Structure (SMILES): O=C1c2ccccc2-c2cc([N+](=O)[O-])cc3cccc1c23
- Kis [2]: > 100 µM
- Kis [3]: 68 µM and 57 µM
- Kis [4]: 21 µM
- Kis [5]: > 100 µM

Structure (SMILES): O=S(=O)(O)Oc1c2ccccc2c2ccc3c(OS(=O)(=O)O)c4ccccc4c4ccc1c2c34
- Kis [2]: > 100 µM
- Kis [3]: > 100 µM
- Kis [4]: 39 µM
- Kis [5]: > 100 µM

Structure (SMILES): Cc1ccc2c(c1)nc(S)n2CNc1ccc(C(=O)O)c(O)c1
- Kis [4]: 750 µM

Structure (SMILES): O=S(=O)(O)c1ccc2c3c(ccc2c1)CCCC3
- Kis [2]: 410 µM
- Kis [3]: > 1000 µM
- Kis [4]: 240 µM
- Kis [5]: > 1000 µM

Structure (SMILES): O=C(O)c1cc(NCn2c(S)nc3ccccc32)ccc1O
- Kis [2]: 180 µM
- Kis [3]: > 100 µM
- Kis [4]: 61 µM
- Kis [5]: > 100 µM

Structure (SMILES): O=C(O)c1ccc(Oc2ccc(C(=O)c3ccc4c(c3)C(=O)OC4=O)cc2)cc1
- Kis [2]: > 1000 µM
- Kis [3]: > 1000 µM
- Kis [4]: 510 µM
- Kis [5]: > 1000 µM
